NPY Y2 blocker – NPY-Y2 (human) receptor antagonism; P49146; NPY-Y2 expressing cells, antagonist mode; inhibition, % at 2.7 µM; 0.99% of 140,000 active; AID 793; in the data active = inhibition above about 17%
Target sequence (P49146 whole entry, looked up): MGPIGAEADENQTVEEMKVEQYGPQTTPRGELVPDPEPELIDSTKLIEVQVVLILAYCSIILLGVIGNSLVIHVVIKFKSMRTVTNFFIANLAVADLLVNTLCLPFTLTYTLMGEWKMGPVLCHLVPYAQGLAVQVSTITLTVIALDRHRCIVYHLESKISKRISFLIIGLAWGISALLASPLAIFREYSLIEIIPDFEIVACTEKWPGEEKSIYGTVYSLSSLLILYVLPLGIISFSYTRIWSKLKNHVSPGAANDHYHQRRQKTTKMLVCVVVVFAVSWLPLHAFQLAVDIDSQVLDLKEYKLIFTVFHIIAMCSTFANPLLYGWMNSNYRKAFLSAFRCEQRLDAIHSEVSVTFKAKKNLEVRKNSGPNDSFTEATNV
MDM2 E3 inh – Mdm2 E3 ligase (human) inhibition | AID 1230 | Q00987 | cell-based MDM2 ubiquitination luciferase reporter, 2 h; 0 = plate control, 100 = twice control, blank-subtracted | signal enhancement, % at 5 µM | 0.11% of 210,000 active;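 active = signal enhancement of 30% or more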;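 also: luminescence tracks abundance of the self-degrading MDM2-luciferase fusion protein; higher signal means inhibition of MDM2 E3 ligase activity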
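Material: stable MDM2–luciferase fusion reporter cells / Quantity: 2000 cells/well / Dosing: single 5 µM compound dose, 0.2% final DMSO / Buffer or medium: DMEM / Schedule: 4 h cell settling then 2 h compound exposure, 37 °C / Detection: luminescence with SteadyLite reagent, 15 min at room temperature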
NPY-Y2 PAM-ag – human NPY-Y2 potentiation or agonism, primary screen | AID 1359 | cells expressing NPY-Y2, potentiator/agonist read-out | P49146 | activation, % at 3.6 µM | 0.45% of 220,000 active; in the data active = activation above about 27%;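 also: cells stimulated with NPY near EC25 plus isoproterenol at EC100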
NPY-Y1 antag – NPY-Y1 (human) receptor antagonism; inhibition, % at 3.6 µM; HEK293-CNG Y1 cells, membrane potential fluorescence; NPY at EC95, then isoproterenol; 1% of 200,000 active; AID 1040; P25929;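 active = inhibition above the campaign mean inhibition of all tested compounds plus 3 SD, cut at about 20% in these data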
Target sequence (P25929 whole entry, looked up): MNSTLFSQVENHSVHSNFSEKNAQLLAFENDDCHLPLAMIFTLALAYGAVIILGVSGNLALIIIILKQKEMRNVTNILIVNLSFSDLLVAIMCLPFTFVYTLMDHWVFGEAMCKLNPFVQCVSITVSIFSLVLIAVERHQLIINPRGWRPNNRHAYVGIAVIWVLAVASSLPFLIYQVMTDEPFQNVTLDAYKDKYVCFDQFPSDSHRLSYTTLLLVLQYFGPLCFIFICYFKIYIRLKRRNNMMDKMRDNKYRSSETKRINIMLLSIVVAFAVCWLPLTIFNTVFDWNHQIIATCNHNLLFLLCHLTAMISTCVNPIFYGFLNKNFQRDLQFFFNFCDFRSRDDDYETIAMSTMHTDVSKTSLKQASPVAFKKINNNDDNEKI
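Material: Y1- and CNG-channel-expressing HEK293 cells / Probe or stimulus: NPY 25 nM then isoproterenol 1 µM plus Ro 20-1724 25 µM / Doses: 3.6 µM single dose, DMSO 0.4% / Schedule: compound incubation 1 h at room temperature, readout 45 min post-stimulation / Signal: membrane potential fluorescence / Benchmarks: isoproterenol-only wells as full block versus NPY-plus-isoproterenol wells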
Measles CPE – protection of cells from measles virus; Measles virus-infected cells, CPE protection, absorbance; protection (pct of control), % at 4 µM; 1.5% of 140,000 active; AID 841; in the data active = protection mostly above about 24%, no sharp cut-off; inactive = mostly below about 26%
NPY1 pot ag – potentiates or activates human NPY-Y1 receptor | 0.37% of 220,000 active | AID 1304 | activation, % at 3.6 µM | NPY-Y1 expressing cells, potentiator/agonist activation | P25929; in the data active = activation above about 33%, passing the limit was not always enough;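 also: cells stimulated with NPY at EC10 then isoproterenol at EC100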
Large screens that a line does not name were inactive. Sampled rows, rich in hits. Any-hit rate of the full collection: about 2.8%.

COC(=O)[C@@H]1C(c2c(OC)cc(OC)cc2OC)=NO[C@H]1C(=O)OC	NPY-Y2 PAM-ag 42, NPY1 pot ag 56
CCOc1ccc(/C=N/Nc2ccc(C(F)(F)F)cc2[N+](=O)[O-])cc1O	Measles CPE 32.1
Cc1cc(/C=N/NC(=O)Cn2c3ccccc3c(=O)c3ccccc32)c(C)n1-c1ccccc1	NPY-Y2 PAM-ag 50, NPY1 pot ag 50
CCN(CCNC(=O)C1CCN(S(=O)(=O)CC)CC1)c1ccccc1	Measles CPE 60
Cc1cc(C)n(-c2ccc(C(=O)OCC(=O)Nc3ccc([N+](=O)[O-])cc3)cc2)n1	Measles CPE 44
CC1C/C(=C/c2ccccn2)C(=O)/C(=C/c2ccccn2)C1 (stereo unspecified)	MDM2 E3 inh 46.0 (no result: NPY Y2 blocker, Measles CPE)
CCn1c(SCC(=O)Nc2oc(-c3ccccc3)c(-c3ccccc3)c2C#N)nnc1-c1ccncc1	none
CCOC(=O)c1c(-c2ccc(F)cc2)csc1NC(=O)c1c(-c2ccccc2)noc1C	Measles CPE 67
CCOC(=O)Cc1csc(SCC(=O)Nc2cccc(Cl)c2)n1	none
COc1ccc2c(c1OC)C(=O)N1c3ccccc3C(=O)N(c3ccc(F)cc3)C21 (stereo unspecified)	NPY-Y1 antag 52
COc1ccc(CNCC(O)COc2cccc3c2OC(C)(C)C3)cc1 (stereo unspecified)	NPY-Y2 PAM-ag 95, NPY1 pot ag 106 (no result: NPY Y2 blocker, Measles CPE)
COCCNC(=O)/C(C#N)=C/c1cccc(/C=C(\C#N)C(=O)NCCOC)c1	MDM2 E3 inh 70
COc1ccc(OCC(=O)O/N=C(\N)Cc2ccc(Cl)cc2Cl)cc1	none
Cc1nc(-c2ccc(S(=O)(=O)NCc3ccccn3)s2)cs1	none (no result: NPY Y2 blocker, NPY-Y1 antag, Measles CPE)
CCOc1ccc(C(=O)N2CCCC2)cc1OC	Measles CPE 33
CCOC(=O)C(C)(C)N(Cc1ccc(C)cc1)S(=O)(=O)c1ccc(Cl)c([N+](=O)[O-])c1	NPY-Y2 PAM-ag 50.9, NPY1 pot ag 75.9
CCn1c(SCC(=O)N/N=C/c2ccccc2OCC(=O)O)nnc1-c1ccc(C)cc1	none (no result: NPY Y2 blocker, NPY-Y1 antag, Measles CPE)
CCOC(=O)CN1C(=O)SC(CC(=O)Nc2nccs2)C1=O (stereo unspecified)	Measles CPE 36
CCCn1c(=O)c2ccccc2n2c(SCCOc3ccc(Cl)cc3)nnc12	none
Cc1ccccc1Nc1nc(N)nc(CN(C)Cc2ccccc2Cl)n1	none
CCOc1ccc(-c2noc(=O)[nH]2)cc1	Measles CPE 38
C=CCN1c2ccccc2[C@]23C[C@@H](C(=O)OC)N(C(=O)NCCC)C2=NC(C(=O)OC)=C(C(=O)OC)[C@H]13	none (no result: NPY Y2 blocker, NPY-Y2 PAM-ag, NPY-Y1 antag, Measles CPE, NPY1 pot ag)
O=C(NCCNS(=O)(=O)c1ccccc1)c1cc(OCC(F)(F)F)ccc1OCC(F)(F)F	none
COC(=O)c1nc(NC(=O)C(C)(C)C)n[nH]1	Measles CPE 35.8
O=C(Nc1cccc(-c2nc3ncccc3o2)c1)c1cc2ccccc2o1	none
Cc1cc2c(OCC(O)CNC3CCCCC3)cccc2[nH]1 (stereo unspecified)	NPY-Y2 PAM-ag 103, NPY1 pot ag 110 (no result: NPY Y2 blocker, Measles CPE)
COc1cc(/C=N/NC(=O)c2cccnc2)ccc1OC(=O)c1ccc2c(c1)OCO2	none
Cc1ccccc1NC(=O)C(c1ccccc1)C1CCCC1 (stereo unspecified)	NPY Y2 blocker 23.3, NPY-Y1 antag 25.6
CCc1ccc(-c2nc(CN3CCC(C(=O)N4CCN(c5ccccc5)CC4)CC3)c(C)o2)cc1	NPY Y2 blocker 31.1, NPY-Y1 antag 46.5
CCOc1ccc(-c2nc(C#N)c(NCc3ccc4c(c3)OCO4)o2)cc1	none
Cc1ccc(-c2cc(C)nc3ncnn23)cc1	Measles CPE 47
CCCC(c1nnnn1C1CCCCC1)N1CCN(C2CCCC2)CC1 (stereo unspecified)	none
CCOC(=O)N1CCC(NC(=O)CN2C(=O)CSc3ncccc32)CC1	Measles CPE 29.7
Cc1cc(C(C)(C)C)cc(S(=O)(=O)Nc2ccc(O)c(C(=O)O)c2)c1C	Measles CPE 36.0
CCOC(=O)C1(CCCc2ccccc2)CCN(C(=O)c2cnn(CC)c2)CC1	none (no result: NPY Y2 blocker, Measles CPE)
COc1ccc(/C=N/Nc2ccc(C(F)(F)F)cc2[N+](=O)[O-])cc1O	none (no result: MDM2 E3 inh)
CC(=O)Nc1ccccc1C(=O)C(=O)Nc1ccc(C(=O)N2CCOCC2)cc1	none (no result: NPY Y2 blocker, Measles CPE)
CCc1c(C(=O)NCc2ccccc2Cl)[nH]c(C)c1C(C)=O	Measles CPE 34
CC(C)(C)NC(=O)C(c1ccc(O)cc1)N(Cc1ccco1)C(=O)Cn1nnc(-c2cccs2)n1 (stereo unspecified)	none
O=C1CCC(/C=C/c2ccccc2)=NN1Cc1ccc(Cl)c(Cl)c1	NPY Y2 blocker 25, NPY-Y1 antag 20 (no result: MDM2 E3 inh)
COc1ccc(C(CNC(=O)COc2ccccc2-c2ccccc2)N2CCOCC2)cc1 (stereo unspecified)	none (no result: NPY Y2 blocker, Measles CPE)
CC(C)CN(CC(C)C)c1nnc(N)s1	Measles CPE 28 (no result: MDM2 E3 inh)
Cc1ccc(-n2nc(C)cc2Nc2ncc(Cl)cc2Cl)cc1	none
COc1ccc(CS(=O)c2nc(C)cc(C)c2S(C)(=O)=O)cc1 (stereo unspecified)	none (no result: NPY Y2 blocker, Measles CPE)
CCOc1ccccc1CN(Cc1ccco1)S(=O)(=O)c1ccc(-n2cnnn2)c(OC)c1	NPY Y2 blocker 17.6, NPY-Y1 antag 38.0
CCOC(=O)/C(=C/c1ccc(OC(=O)c2ccccc2)cc1)C(C)=O	none
O=C(N/N=C/c1ccc2c(c1)OCO2)c1ccccn1	Measles CPE 92
Cc1cccc(/C=C2\CCC(=C3SCCCS3)C2=O)c1	none
CCOc1c(OC(C)=O)ccc(/C=C/c2ccc3cccc(OC(C)=O)c3n2)c1[N+](=O)[O-]	none
CCC(C)[C@H](NC(=O)NCc1ccc(S(N)(=O)=O)cc1)C(=O)O (stereo partly specified)	none (no result: NPY Y2 blocker, NPY-Y1 antag, Measles CPE)
CCOC(=O)c1c(C)n(C)c2ccc(OC(=O)c3ccoc3)cc12	Measles CPE 39
Cc1ccc(C(C(=O)NC2CCCC2)N(Cc2cccnc2)C(=O)c2snc(C(N)=O)c2N)o1 (stereo unspecified)	none
CN(C)CCOc1ccccc1Cc1ccccc1	Measles CPE 44 (no result: MDM2 E3 inh)
CCCCNC(=O)CN(c1cccc(Br)c1)S(C)(=O)=O	none
CC(=O)OCC1(C)CN(c2ccccc2)NC1=O (stereo unspecified)	none (no result: NPY Y2 blocker, Measles CPE)
COc1cccc(/C=N/NC(=O)c2ccc(COc3ccc(Cl)cc3Cl)o2)c1	Measles CPE 52.1
C#CCn1c(S(=O)(=O)Cc2ccc(F)cc2)nc(-c2ccccc2)c1-c1ccccc1	NPY-Y1 antag 21, Measles CPE 52
O=[N+]([O-])c1ccc(/C=N/NC2=NS(=O)(=O)c3ccccc32)cc1	none (no result: NPY Y2 blocker, Measles CPE)
Cn1c(CO)c(-c2ccccc2)c2cc([N+](=O)[O-])ccc21	Measles CPE 36.8
N/C(=N\c1nc2c(c(=O)[nH]1)CCC2)Nc1ccccc1	Measles CPE 48.2
COC(=O)c1c(-c2ccccc2Cl)noc1/C=C/N(C)C	MDM2 E3 inh 42 (no result: NPY Y2 blocker, Measles CPE)
Cc1ccc(NC(=O)COc2ccc(Br)cc2C)cc1	Measles CPE 26
Cc1ccc(-c2cccc(C(=O)NCc3ccccc3)n2)c2ccccc12	none (no result: MDM2 E3 inh)
S=C(N/N=C/c1ccccc1Cl)Nc1cccc(Cl)c1Cl	none (no result: NPY Y2 blocker, NPY-Y1 antag, Measles CPE)
